Source: PubChem (Johns Hopkins Ion Channel Center)
RGS4 act – potentiators or activators of RGS4 | B-score at 10 µM | 310,000 compounds, 0.92% hits | AID 463111 | HEK293 M3R/inducible RGS4, carbachol calcium flux Fluo4; stronger effect = lower value;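 active = B-score of the integrated calcium signal more than 4 SD below the library mean, with starting fluorescence not abnormally high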;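 note: negative B-score means reduced calcium response which marks RGS4 activation or potentiation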
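Test system: HEK293 cells with stable M3R and inducible RGS4; also added: carbachol at ECmax as muscarinic agonist stimulus; schedule: dye loading 30 min 37 °C, buffer rest 30 min RT; technique: kinetic calcium fluorescence imaging with Fluo4-AM dye, 2 µM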
MrgX1 antagonist – human MrgX1 receptor antagonism, primary screen; Q96LB2; MRGX1-HEK293 calcium flux, Fluo-4, BAM8-22 antagonism; stronger effect = lower value; B-score at 10 µM; 310,000 compounds, 1.3% hits;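 active = calcium-response B-score plate-corrected more than 3 library SD below zero, starting fluorescence within 5 deviations, no agonist response on first addition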;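 note: peak minus trough fluorescence over baseline after final BAM8-22 challenge near maximal dose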
Target sequence (Q96LB2 whole entry, looked up): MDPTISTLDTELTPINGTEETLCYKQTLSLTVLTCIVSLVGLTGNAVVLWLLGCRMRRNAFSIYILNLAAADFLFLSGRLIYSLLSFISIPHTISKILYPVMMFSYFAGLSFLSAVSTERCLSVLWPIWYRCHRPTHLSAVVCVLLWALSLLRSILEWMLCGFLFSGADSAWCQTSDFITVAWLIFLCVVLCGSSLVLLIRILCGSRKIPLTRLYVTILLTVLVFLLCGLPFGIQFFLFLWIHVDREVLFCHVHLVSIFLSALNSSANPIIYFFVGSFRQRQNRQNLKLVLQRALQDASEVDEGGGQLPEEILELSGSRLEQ
RGS4 block – inhibitors of human RGS4; P49798; HEK293 M3R/RGS4 inducible, Fluo-4 calcium flux; stronger effect = higher value; triggered by carbachol at its EC20; B-score at 10 µM; 310,000 compounds, 0.45% hits; AID 463165;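 active = B-score, a plate-corrected calcium signal, over three deviations above library mean, with baseline fluorescence within five deviations of library mean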;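 note: RGS4 expression induced by doxycycline in cells with stable M3 receptor; B-score is computed from the integrated fluorescence ratio over baseline after carbachol; higher B-score means a larger calcium signal and so more RGS4 inhibition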
Target sequence (P49798 whole entry, looked up): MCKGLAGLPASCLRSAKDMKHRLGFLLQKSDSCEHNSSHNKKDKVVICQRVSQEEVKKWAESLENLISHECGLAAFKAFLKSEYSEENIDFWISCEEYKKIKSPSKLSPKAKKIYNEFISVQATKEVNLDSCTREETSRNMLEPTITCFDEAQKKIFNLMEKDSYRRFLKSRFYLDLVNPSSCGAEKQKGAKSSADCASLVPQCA
MrgX1 allo act – human MrgX1 positive allosteric modulation, primary screen | Q96LB2 | MrgX1-HEK293, Fluo-4 calcium flux, FDSS; stronger effect = higher value | B-score at 10 µM | 310,000 compounds, 0.63% hits | AID 588675;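 active = plate-corrected calcium response at least 3 library SD above typical, normal starting fluorescence, not activating the receptor alone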;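 note: compound read alongside a low EC10 to EC30 dose of BAM8-22 agonist; peak minus trough fluorescence over baseline measured at the second addition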
MrgX1 ag – agonists of human MrgX1 receptor; Q96LB2; MrgX1-HEK293 cells, Fluo-4 calcium fluorescence, agonist mode; stronger effect = higher value; B-score at 10 µM; 310,000 compounds, 0.44% hits;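 active = calcium response B-score plate-corrected fluorescence ratio at least 3 library SD, with starting fluorescence B-score inside 5 SD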
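Material: MrgX1-expressing HEK293 cells; input: 15,000 cells per well; doses: test compound given as first of three sequential additions; schedule: overnight plating before 1 h dye loading; technique: Fluo-4 NW calcium-flux fluorescence, kinetic read; evaluation: baseline-normalised fluorescence change ratio, B-scored; control set: plate-wise positive and negative controls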
MrgX1 allo conf – confirmation of human MrgX1 receptor positive allosteric modulators; shares compounds with MrgX1 allo act; MrgX1-HEK293, Fluo-4 calcium fluorescence, FDSS; activation (ratio percentage), % at 10 µM; 1,200 compounds, 13% hits; AID 602413;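 active = ratio at least 3 SD above the weak peptide control, stable starting fluorescence, no direct agonism earlier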;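 note: compound followed by low BAM8-22 agonist challenge near EC20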
HEK293 Ca flux – activity in parental HEK293 cells lacking MrgX1; Fluo-4 calcium fluorescence, FDSS; shares compounds with MrgX1 antagonist; 4,000 compounds, 2% hits; AID 624111; fluorescence ratio F(max-min)/F0 at 10 µM;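 active = duplicate-averaged calcium fluorescence ratio at least three times the standard deviation of buffer wells, a nonspecific response in parental cells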
HEK293 Ca counter – activity in parental HEK293 cells without MrgX1; shares compounds with MrgX1 antagonist; 4,000 compounds, 0.4% hits; AID 624114; fluorescence ratio F(max-min)/F0 at 10 µM; parental HEK293 calcium flux, Fluo-4 fluorescence ratio; stronger effect = higher value;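 active = calcium fluorescence ratio, averaged over duplicates, at least 3 SD of the buffer-well ratio, meaning a nonspecific response in receptor-free cells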;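 note: untransfected parental HEK293 lacking MrgX1 used as counterscreen for MrgX1 allosteric activators; fluorescence change taken during the second addition on a kinetic imager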
HEK293 Ca cntr2 – counter-screen for MrgX1 activators: effect in parental HEK293 cells; 4,000 compounds, 8.7% hits; shares compounds with MrgX1 antagonist; fluorescence ratio F(max-min)/F0 at 10 µM; Fluo-4 calcium fluorescence (FDSS); stronger effect = higher value;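 active = calcium fluorescence ratio at least three times the spread of buffer wells, meaning a non-specific response in parental cells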
Hits are given with their value; ! = a repeat was not active. Hits are enriched below; roughly 3.5% of the tested compounds scored in any of these assays.

Results for COc1cccc(NC(=O)CNC(=O)c2ccc(F)cc2)c1 ?
MrgX1 antagonist: inactive; MrgX1 allo act: inactive; MrgX1 ag: inactive

What do the screens show for `COc1ccc(NC(=O)C(=O)Nc2cccc3cccnc23)cc1OC`?
RGS4 act: inactive; MrgX1 antagonist: inactive; RGS4 block: inactive; MrgX1 allo act: inactive; MrgX1 ag: inactive

Results for Cc1ccc(N(CC(=O)NCc2ccc3c(c2)OCO3)S(=O)(=O)c2c(C)noc2C)cc1 ?
RGS4 act: inactive; MrgX1 antagonist: inactive; RGS4 block: inactive; MrgX1 allo act: inactive; MrgX1 ag: inactive

How did OCc1cn(-c2ccccc2)nc1-c1ccc2c(c1)OCCO2 do in these assays?
RGS4 act: inactive; MrgX1 antagonist: inactive; RGS4 block: inactive; MrgX1 allo act: 39.1; MrgX1 ag: inactive; MrgX1 allo conf: 21.4%; HEK293 Ca flux: inactive; HEK293 Ca counter: inactive; HEK293 Ca cntr2: inactive

Results for COc1ccc(C(=O)NCc2nnc(SCC(=O)NC3CCCCC3)o2)cc1 ?
RGS4 act: inactive; MrgX1 antagonist: inactive; RGS4 block: inactive; MrgX1 allo act: inactive; MrgX1 ag: inactive

Results for COc1ccc(/C(C)=N/NC(=O)c2ccccc2OCc2ccccc2)c(OC)c1 ?
RGS4 act: inactive; MrgX1 antagonist: inactive; RGS4 block: inactive; MrgX1 allo act: inactive; MrgX1 ag: inactive

What do the screens show for `COc1ccc(-c2nsc3c(SCc4ccccc4)ncnc23)cc1`?
RGS4 act: inactive; MrgX1 antagonist: inactive; RGS4 block: inactive; MrgX1 allo act: 6.8; MrgX1 ag: inactive; MrgX1 allo conf: inactive; HEK293 Ca flux: inactive; HEK293 Ca counter: inactive; HEK293 Ca cntr2: inactive

What do the screens show for `Cc1cccc(NC(=S)NC(=O)/C=C/c2ccco2)n1`?
RGS4 act: inactive; MrgX1 antagonist: inactive; RGS4 block: inactive; MrgX1 allo act: 25; MrgX1 ag: inactive; MrgX1 allo conf: 4.6%; HEK293 Ca flux: inactive; HEK293 Ca counter: inactive; HEK293 Ca cntr2: inactive

How did O=C(COc1ccc(Br)cc1Cl)c1ccc[nH]1 do in these assays?
RGS4 act: inactive; MrgX1 antagonist: inactive; RGS4 block: inactive; MrgX1 allo act: 9.68; MrgX1 ag: inactive; MrgX1 allo conf: inactive; HEK293 Ca flux: inactive; HEK293 Ca counter: inactive; HEK293 Ca cntr2: inactive

How did Cc1cc(Cl)ccc1OC(C)C(=O)Nc1ccccc1N1CCOCC1 (stereo not given) do in these assays?
RGS4 act: inactive; MrgX1 antagonist: inactive; RGS4 block: inactive; MrgX1 allo act: 15.1; MrgX1 ag: inactive; MrgX1 allo conf: inactive; HEK293 Ca flux: inactive; HEK293 Ca counter: inactive; HEK293 Ca cntr2: inactive

How did Cc1nc2sc(C(=O)c3ccccc3)c(N)c2c(C)c1C do in these assays?
RGS4 act: inactive; MrgX1 antagonist: inactive; RGS4 block: inactive; MrgX1 allo act: inactive; MrgX1 ag: inactive

What do the screens show for `O=c1sc(Nc2ccccc2)nc2ccccc12`?
RGS4 act: inactive; MrgX1 antagonist: inactive; RGS4 block: inactive; MrgX1 allo act: inactive; MrgX1 ag: inactive

How did Cc1ccccc1OC(C)C(=O)NCCC1=CCCCC1 (stereo not given) do in these assays?
RGS4 act: inactive; MrgX1 antagonist: inactive; RGS4 block: inactive; MrgX1 allo act: 11; MrgX1 ag: inactive; MrgX1 allo conf: inactive; HEK293 Ca flux: inactive; HEK293 Ca counter: inactive; HEK293 Ca cntr2: inactive

Results for Cc1ccn2cc(-c3ccc(Br)cc3)nc2c1 ?
RGS4 act: inactive; MrgX1 antagonist: inactive; RGS4 block: inactive; MrgX1 allo act: 15; MrgX1 ag: inactive; MrgX1 allo conf: inactive; HEK293 Ca flux: inactive; HEK293 Ca counter: inactive; HEK293 Ca cntr2: inactive

What do the screens show for `Oc1ccc(C2CNCCc3c2cc(O)c(O)c3Cl)cc1` (stereo not given)?
RGS4 act: inactive; MrgX1 antagonist: inactive; RGS4 block: inactive; MrgX1 allo act: 6.7!; MrgX1 ag: inactive; MrgX1 allo conf: inactive; HEK293 Ca flux: inactive; HEK293 Ca counter: inactive; HEK293 Ca cntr2: inactive

How did CCOC(=O)c1c(C)nc2c(c1-c1ccccc1)C(=O)c1ccccc1-2 do in these assays?
RGS4 act: inactive; MrgX1 antagonist: inactive; RGS4 block: inactive; MrgX1 allo act: 9.31; MrgX1 ag: inactive; MrgX1 allo conf: inactive; HEK293 Ca flux: inactive; HEK293 Ca counter: inactive; HEK293 Ca cntr2: inactive

What do the screens show for `O=S(=O)(NC(=S)NC1CCCCC1)c1ccc(Br)cc1`?
RGS4 act: inactive; MrgX1 antagonist: inactive; RGS4 block: inactive; MrgX1 allo act: 28; MrgX1 ag: inactive; MrgX1 allo conf: 25%; HEK293 Ca flux: inactive; HEK293 Ca counter: inactive; HEK293 Ca cntr2: inactive

Results for Cn1nnnc1NCc1ccccc1F ?
RGS4 act: inactive; MrgX1 antagonist: inactive; RGS4 block: inactive; MrgX1 allo act: inactive; MrgX1 ag: inactive

Results for CC(C(=O)c1ccc(-c2ccccc2)cc1)[n+]1ccccc1 (stereo not given) ?
RGS4 act: inactive; MrgX1 antagonist: inactive; RGS4 block: inactive; MrgX1 allo act: inactive; MrgX1 ag: inactive

How did CC12COC3(C(=O)Nc4ccccc4)CC1CCC32C (stereo not given) do in these assays?
RGS4 act: inactive; MrgX1 antagonist: inactive; RGS4 block: inactive; MrgX1 allo act: 9.68; MrgX1 ag: inactive; MrgX1 allo conf: inactive; HEK293 Ca flux: inactive; HEK293 Ca counter: inactive; HEK293 Ca cntr2: inactive

Results for CCN(CC)C(=O)N1c2ccccc2C=Cc2ccccc21 ?
RGS4 act: inactive; MrgX1 antagonist: inactive; RGS4 block: inactive; MrgX1 allo act: inactive; MrgX1 ag: inactive

What do the screens show for `COCC1CCCN(Cc2nc(C(c3ccccc3)c3ccccc3)no2)C1` (stereo not given)?
RGS4 act: inactive; MrgX1 antagonist: inactive; RGS4 block: inactive; MrgX1 allo act: 14; MrgX1 ag: inactive; MrgX1 allo conf: 10%; HEK293 Ca flux: inactive; HEK293 Ca counter: inactive; HEK293 Ca cntr2: inactive

Results for COC(=O)c1ccccc1NC(=S)NC(=O)C1CCCCC1 ?
RGS4 act: inactive; MrgX1 antagonist: inactive; RGS4 block: inactive; MrgX1 allo act: 7.5; MrgX1 ag: inactive; MrgX1 allo conf: inactive; HEK293 Ca flux: inactive; HEK293 Ca counter: inactive; HEK293 Ca cntr2: inactive

What do the screens show for `Cc1ccc(S(=O)(=O)NCc2cccnc2)cc1C(=O)N1CCCC1`?
RGS4 act: inactive; MrgX1 antagonist: inactive; RGS4 block: inactive; MrgX1 allo act: inactive; MrgX1 ag: inactive
